Assay outcomes from PubChem.
M1 ag: M1 muscarinic receptor agonists, primary screen, CHO-M1 cells, Fluo-4 calcium, agonist mode; Fluo-4 calcium fluorescence; active compounds read high; B-score at 10 µM; actives 3% (n = 64,000);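 active = fluorescence rise, raw or as B-score row- and column-corrected plate score, outside the 99.7% band of its plate's samples, either direction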
HePTP inhibitor: inhibitors of human HePTP phosphatase, primary screen, biochemical, absorbance, leukemia target | recombinant HePTP phosphatase activity, OD absorbance | AID 521, 2006 | actives 0.64% (n = 110,000) | inhibition, % at 20 µM; in the data active = inhibition above about 50%;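 note: plate controls were vehicle for no effect and reference inhibitor for full effect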
SF-1 act: activators of human SF-1, primary screen, cell-based, CHO-K1, Gal4-SF-1 LBD, luciferase luminescence; activation, % at 10 µM; actives 1.9% (n = 65,000); Steroidogenic factor 1 (Homo sapiens), Q13285; CHO-K1 Gal4-SF-1 LBD luciferase reporter; % increase over DMSO SF-1-specific signal;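 active = activation above the mean activation of all tested compounds plus 3 SD, cut at about 50% in these data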
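Test system: transient Gal4-SF-1 LBD reporter, CHO-K1; Amount: 4,000 CHO-K1 cells per well; Doses: 10 µM only; Timing: compound exposure 20 h at 37 °C; Signal: luciferase light emission; Read-out basis: percent activation relative to DMSO median and mock-transfected background; Control set: DMSO negative control and −SF1 background wells; Replicates: one test per compound.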
M1 antag: antagonists of rat M1 muscarinic receptor. Muscarinic acetylcholine receptor M1 (Rattus norvegicus), P08482. CHO-M1 cells, Fluo-4 calcium, ACh EC80 antagonist mode; active compounds read low. B-score at 10 µM. actives 3.4% (n = 64,000). AID 628, 2007;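 active = calcium fluorescence response, raw or row-and-column corrected B-score, differing from the plate sample mean either way at a set confidence level, mostly lower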
D1 allo mod: D1 CRE-luciferase signal change, two-sided – cell-based, HEK293 D1, dopamine EC30, D1 allosteric modulator project, primary screen; dopamine EC30 potentiation; actives deviate in either direction; B-score at 10 µM; actives 5.9% (n = 58,000);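 active = luminescence count or its row- and column-corrected plate score outside the 99.7% band of the plate's sample wells, on either side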
Target sequence (P21728 whole entry, looked up): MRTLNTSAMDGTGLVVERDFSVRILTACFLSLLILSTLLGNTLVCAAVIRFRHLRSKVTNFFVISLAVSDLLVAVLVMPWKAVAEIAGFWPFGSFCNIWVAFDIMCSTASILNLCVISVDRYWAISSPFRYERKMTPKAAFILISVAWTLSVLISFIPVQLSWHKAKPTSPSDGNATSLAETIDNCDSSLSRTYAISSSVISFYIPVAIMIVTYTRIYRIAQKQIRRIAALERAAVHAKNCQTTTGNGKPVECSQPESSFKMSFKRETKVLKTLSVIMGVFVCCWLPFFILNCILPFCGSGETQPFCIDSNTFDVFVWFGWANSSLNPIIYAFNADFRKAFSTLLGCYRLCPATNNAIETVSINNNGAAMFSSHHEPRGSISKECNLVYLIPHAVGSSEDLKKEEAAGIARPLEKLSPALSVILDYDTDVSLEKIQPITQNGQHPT
RORa activator: activators of orphan receptor RORA, primary screen, cell-based, luminescence | CHO-K1 Gal4-RORA LBD luciferase reporter; percent increase over mock-subtracted basal signal | Nuclear receptor ROR-alpha (Homo sapiens), P35398 | activation, % at 10 µM | actives 1.5% (n = 65,000);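 active = activation above the mean of all tested compounds plus 3 SD, cut at about 49% in these data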;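 note: 0% = DMSO-treated RORA cells and 100% = added signal equal to DMSO minus mock-transfected cells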
* = called active by the depositor. Most compounds without a hit are left out; they make up all but 8.2% or so of the library.

What do the screens show for `N#Cc1c(N)nc2c(c1-c1ccc(F)cc1)CCCC2`?
HePTP inhibitor: -0.5

How did CC(C)(C)C1CCc2[nH]c3ccccc3c(=O)c2C1 (stereo not given) do in these assays?
M1 ag: 1.05; HePTP inhibitor: 7.8; SF-1 act: 55.5*; M1 antag: 0.102; D1 allo mod: 0.107; RORa activator: 97.8*

What do the screens show for `O=c1oc2ccccc2cc1-c1cn2cccnc2n1`?
M1 ag: 0.906; HePTP inhibitor: -9.6; SF-1 act: 36.5; M1 antag: -0.271; D1 allo mod: -3; RORa activator: 55.0*

How did Cc1ccsc1C(=O)OCC(=O)Nc1sccc1C(N)=O do in these assays?
M1 ag: 1.3; HePTP inhibitor: 3.5; SF-1 act: 74.5*; M1 antag: -0.0214; D1 allo mod: -1.13; RORa activator: 41.5

What do the screens show for `Cc1ccc(S(=O)(=O)Cc2ccc(C(=O)NCCCN3CCCC3=O)o2)cc1`?
M1 ag: -0.114; HePTP inhibitor: -4.2; SF-1 act: -3.2; M1 antag: -0.208; D1 allo mod: -3.33*; RORa activator: 13.5

What do the screens show for `Cc1ccccc1/C=N/N1CCN(Cc2ccc(Cl)cc2)CC1`?
HePTP inhibitor: 105.1*

Results for CCOC(=O)c1sc(NC(=O)C(CC)Sc2nnc3c4ccccc4n(CC)c3n2)nc1C (stereo not given) ?
M1 ag: -0.875; HePTP inhibitor: 2.3; SF-1 act: -2.0; M1 antag: 0.302; D1 allo mod: 4.18*; RORa activator: 7.0

How did CCCCOc1ccc(C)cc1CN(CCO)CCO do in these assays?
M1 ag: 0.333; HePTP inhibitor: 2.6; SF-1 act: 0.2; M1 antag: 2.05*; D1 allo mod: -0.816; RORa activator: -15.0

How did O=C(CSc1nc2scc(-c3ccco3)c2c(=O)n1-c1ccccc1)N1CCOCC1 do in these assays?
M1 ag: -0.76; HePTP inhibitor: -4.3; SF-1 act: -0.7; M1 antag: 0.0461; D1 allo mod: 2.24; RORa activator: -7.9

Results for O=c1c2c(nc3cc(-c4ccco4)[nH]n13)CCS2 ?
HePTP inhibitor: 99.7*

Results for Cc1cccc(-n2ncc3c(N(CCO)CCO)ncnc32)c1 ?
M1 ag: -1.81; HePTP inhibitor: 4.4; SF-1 act: 18.9; M1 antag: -0.395; D1 allo mod: -0.84; RORa activator: 67.6*

What do the screens show for `CCOC(=O)C1=NN(C(=O)c2cccc([N+](=O)[O-])c2)C(O)(c2ccc(Cl)cc2)C1` (stereo not given)?
HePTP inhibitor: 103.9*

What do the screens show for `Nc1nc(-c2ccc3c(c2)CCCC3)cs1`?
M1 ag: -0.368; HePTP inhibitor: 6.2; SF-1 act: 37.0; M1 antag: -0.135; D1 allo mod: -1.8; RORa activator: 75.6*

What do the screens show for `COC(=O)c1c(NC(=O)c2ccc(C)o2)sc2c1CCCCC2`?
HePTP inhibitor: -1.5; SF-1 act: 52.2*; D1 allo mod: 0.317; RORa activator: 33.8

What do the screens show for `Cc1ccc(SCc2cn3c(C)csc3n2)cc1`?
M1 ag: 0.349; HePTP inhibitor: 2.5; SF-1 act: -6.7; M1 antag: -0.124; D1 allo mod: -4.63*; RORa activator: -39.2

How did CCOC(=O)c1cnn(-c2ccccn2)c1N do in these assays?
M1 ag: -0.0863; HePTP inhibitor: 8.6; SF-1 act: 34.9; M1 antag: -0.00201; D1 allo mod: -0.526; RORa activator: 53.0*

What do the screens show for `COc1ccc(CCNc2oc(-c3ccco3)nc2C#N)cc1`?
M1 ag: 0.255; HePTP inhibitor: 12.1; SF-1 act: 3.0; M1 antag: -0.246; D1 allo mod: 3.84; RORa activator: -5.0

What do the screens show for `O=C(NCCCN1CCCC1)c1ccc(CS(=O)(=O)c2ccc(Br)cc2)o1`?
M1 ag: 0.841; HePTP inhibitor: -4.8; SF-1 act: -0.9; M1 antag: -1.21; D1 allo mod: -0.461; RORa activator: -11.7

What do the screens show for `O=C(CCn1c(=O)sc2ccccc21)Nc1nccs1`?
M1 ag: 0.0569; HePTP inhibitor: 0.3; SF-1 act: 27.2; M1 antag: -0.0218; D1 allo mod: -0.666; RORa activator: 53.1*

Results for CCOc1ccccc1N(CC(=O)N1CCOCC1)S(=O)(=O)c1ccccc1 ?
M1 ag: -0.684; HePTP inhibitor: -2.4; SF-1 act: -16.6; M1 antag: 0.0308; D1 allo mod: 1.09; RORa activator: -8.4

How did O=C(NCCc1ccccc1)C1CCN(S(=O)(=O)N2CCCC2)CC1 do in these assays?
M1 ag: -0.168; HePTP inhibitor: -4.6; SF-1 act: -8.1; M1 antag: 0.283; D1 allo mod: 1.22; RORa activator: -11.8

How did Cc1ccc2nsnc2c1S(=O)(=O)N(Cc1cc2cccc(C)c2[nH]c1=O)CC1CCCO1 (stereo not given) do in these assays?
M1 ag: 13*; HePTP inhibitor: 13.1; SF-1 act: 0.3; M1 antag: -3.17*; D1 allo mod: -5.08*; RORa activator: -5.7

Results for CCOC(=O)N1CC=C2C(C#N)=C(N)C(C#N)(C#N)[C@H](c3ccccc3OCC)[C@H]2C1 ?
M1 ag: -0.0129; HePTP inhibitor: 3.7; SF-1 act: -1.5; M1 antag: 1.63; D1 allo mod: -0.793; RORa activator: 16.5

Results for Cc1cc(C)c2c(n1)nn1c(N3CCN(c4ccccc4)CC3)cc(C)nc21 ?
M1 ag: -1.53; HePTP inhibitor: 9.5; SF-1 act: -13.6; M1 antag: 0.243; D1 allo mod: -4.13*; RORa activator: 1.6

What do the screens show for `COc1ccc2[nH]c3nc(SC(C)C)nnc3c2c1`?
M1 ag: -0.86; HePTP inhibitor: 6.4; SF-1 act: -62.7; M1 antag: -0.882; D1 allo mod: -4.03*; RORa activator: -13.5

Results for Clc1cccc2sc(N3CCCC3)nc12 ?
M1 ag: 0.844; HePTP inhibitor: -8.4; SF-1 act: 50.0*; M1 antag: -0.363; D1 allo mod: -6.55*; RORa activator: 22.4

What do the screens show for `COc1ccc(CCNC(=O)c2cccc3ccccc23)cc1OC`?
HePTP inhibitor: -8.8

How did CCOC(=O)c1sc(NC(=O)c2ccc(Br)o2)nc1C do in these assays?
HePTP inhibitor: -13.4

How did Brc1ccc(-c2nnc3sc(CN4CCC5(CC4)OCCO5)cn23)cc1 do in these assays?
M1 ag: -0.851; HePTP inhibitor: 2.8; SF-1 act: 6.3; M1 antag: -0.0968; D1 allo mod: 0.666; RORa activator: -2.9

How did COc1ccc2c(c1)[nH]c1c(N3CCN(Cc4ccc5c(c4)OCO5)CC3)ncnc12 do in these assays?
M1 ag: 2.25; HePTP inhibitor: 5.6; SF-1 act: -74.1; M1 antag: -1.93; RORa activator: -72.2

What do the screens show for `COC(=O)C1=C(O)/C(=C\c2ccc([N+](=O)[O-])cc2)N=C1C`?
HePTP inhibitor: 5.5
